# Data published in paper PMC9075995 (RSC Advances, 2019).
# Read-outs that look alike come from different tables or passages of the source.
# Columns and labels:
# [1] = test system: HL-60 (leukemia promyelocytic); details: read-out: Cell culture IC50; HL-60, referential compounds; cited from earlier work
# [2] = test system: NALM-6 (leukemia lymphoblastic); details: read-out: Cell culture IC50; NALM-6, referential compounds; cited from earlier work
# [3] = test system: WM-115 (human melanoma); details: read-out: Cell culture IC50; WM-115, referential compounds; cited from earlier work
# [4] = test system: S. aureus ATCC 29213; assay: MIC and MBC by broth microdilution, subculture on agar; format: cell-based, Staphylococcus aureus; details: for MBC/MFC: S. aureus ATCC 29213, second line per compound, subculture on agar 24 h, 37 °C; for MIC: Staphylococcus aureus, ATCC29213
# How it was run: (§1)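 EUCAST broth microdilution used Mueller-Hinton broth for bacteria and phenol-red-free RPMI-1640 for Candida. Test compound ran at a final 31.2–1000 μg ml−1, from 80 mg ml−1 DMSO stocks, with DMSO ≤1.25%. […] For MBC/MFC, 10 μl from the MIC, 2× and 4× MIC wells was plated on agar for 24 h at 37 °C. Done in duplicate, 2 sets.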
# [5] = test system: S. epidermidis ATCC 12228; assay: as above; format: cell-based, Staphylococcus epidermidis; details: for MIC: Staphylococcus epidermidis, ATCC12228
# How it was run: as §1
# [6] = test system: E. faecalis ATCC 29212; assay: as above; format: cell-based, Enterococcus faecalis; details: for MBC/MFC: second line per compound, subculture on agar 24 h, 37 °C; for MIC: Enterococcus faecalis, ATCC29212
# How it was run: as §1
# [7] = test system: P. aeruginosa ATCC 25619; assay: as above; format: cell-based; details: Pseudomonas aeruginosa, ATCC25619
# How it was run: as §1
# [8] = test system: P. vulgaris ATCC 8427; assay: as above; format: cell-based, Proteus vulgaris; details: for MBC/MFC: P. vulgaris ATCC 8427, second line per compound, subculture on agar 24 h, 37 °C; for MIC: Proteus vulgaris, ATCC8427
# How it was run: as §1
# [9] = test system: C. albicans ATCC 10231; assay: MIC and MFC by broth microdilution, subculture on agar; format: cell-based, Candida albicans; details: for MBC/MFC: C. albicans ATCC 10231, second line per compound, subculture on agar 24 h, 37 °C; for MIC: Candida albicans, ATCC10231
# How it was run: as §1
# [10] = test system: HL-60 (leukemia promyelocytic); assay: Anticancer activity, MTT assay; format: cell-based, human; details: for IC50: Homo sapiens, HL-60, 48 h, read-out: Cell culture IC50; for anticancer activity in words: HL-60
# How it was run: (§2)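 Human leukaemia (HL-60, NALM-6) or melanoma (WM-115) cells were exposed to the test compound for 46 h, then given MTT for a further 2 h. Fresh DMSO stocks were diluted in complete medium, with DMSO ≤0.2%. Untreated cells served as control. IC50 was taken from concentration–response curves, as mean ± SD of 4 experiments.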
# [11] = test system: NALM-6 (leukemia lymphoblastic); assay: Anticancer activity, MTT assay; format: cell-based, human; details: for IC50: Homo sapiens, NALM-6, 48 h, read-out: Cell culture IC50; for anticancer activity in words: NALM-6
# How it was run: as §2
# [12] = test system: WM-115 (human melanoma); assay: Anticancer activity, MTT assay; format: cell-based; details: for IC50: Homo sapiens, WM-115, 48 h, read-out: Cell culture IC50
# How it was run: as §2
# [13] = test system: Supercoiled plasmid pUC57 DNA; assay: Cleavage of pUC57 DNA, agarose gel electrophoresis; format: biochemical; details: 37 °C, 24 h, pH 7.2, gel electrophoresis
# How it was run: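 Supercoiled pUC57 plasmid (4634 bp) in 10 mM Tris–HCl/50 mM NaCl, pH 7.2, was incubated with the test compound (50, 100, 200, 300, 400 μM) at 37 °C for 24 h. Samples ran on 1% agarose at 75 V in TAE, were stained with Midori green and imaged under UV. Band intensities gave the fraction of each DNA form. Control was DNA with matching DMSO in buffer. Done in triplicate.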
# [14] = test system: human foreskin fibroblasts HFF-1 (ATCC-SCRC-1041); assay: Cytotoxicity on normal fibroblasts, MTT reduction assay; format: cell-based; details: for metabolic activity higher than untreated control cells: HFF-1, low concentrations 3.9–31.2 μM
# How it was run: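 HFF-1 fibroblasts were seeded at 1 × 10^5/well in DMEM with 15% FCS and pen/strep and grown 48 h (37 °C, 5% CO2). They were exposed 24 h to the test compound (25 mM DMSO stocks; final 3.9–500 μM). Cells were washed and given MTT (1.5 mg ml−1) for 2 h. Formazan was dissolved overnight in 20% SDS in DMF/water and read at 550 nm. Viability is relative to 2% DMSO control; IC50 came from trend-line equations. Two experiments, duplicates each.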
MIC [4] [mg/L],MIC [5] [mg/L],MIC [6] [mg/L],MIC [7] [mg/L],MIC [8] [mg/L],MIC [9] [mg/L],IC50 [10] [µM],IC50 [11] [µM],IC50 [12] [µM],Compound,MBC/MFC [4] [mg/L],MBC/MFC ([6]; E. faecalis ATCC 29212) [mg/L],MBC/MFC [8] [mg/L],MBC/MFC [9] [mg/L],effect on supercoiled plasmid DNA (cleavage of Form I) [13],other results
–,–,–,–,–,–,–,–,–,N.N.O=C([O-])C1(C(=O)[O-])CCC1.[Pt+2] [Carboplatin],–,–,–,–,–,IC50 [1]: 4.3 ± 1.3 µM; IC50 [2]: 0.7 ± 0.2 µM; IC50 [3]: 422 ± 50.2 µM
> 1000,> 1000,> 1000,> 1000,> 1000,> 1000,584 ± 84.3,569 ± 21.9,> 1000,"Cc1cc(C)n(C(N)=S)n1 [Compound 1a, 1-[amino(thioxo)methyl]-3,5-dimethyl-1H-pyrazole]",>1000,>1000,>1000,>1000,did not affect the DNA,–
–,–,–,–,–,–,–,–,–,"[(η^6-p-cymene)Ru(1-[amino(thioxo)methyl]-3,5-diethyl-1H-pyrazole)Cl2 [Compound 2b]",125,62.5,>1000,–,cleavage the DNA Form I into Form II and Form III,metabolic activity higher than untreated control cells [14]: 39–45%
–,–,–,–,–,–,–,–,–,Cc1cc(C)n(C(N)=S)n1.Cc1ccc(C(C)C)cc1.[Cl][Ru][Cl] [Compound 2a],125,125,>1000,–,no influence,metabolic activity higher than untreated control cells [14]: 39–45%
–,–,–,–,–,–,–,–,–,N.N.[Cl][Pt][Cl] [Cisplatin],–,–,–,–,–,IC50 [1]: 0.8 ± 0.1 µM; IC50 [2]: 0.7 ± 0.3 µM; IC50 [3]: 18.2 ± 4.3 µM
–,–,–,–,–,–,–,–,–,[(η^6-p-cymene)Ru(1-[amino(thioxo)methyl]-5-hydroxy-3-methyl-1H-pyrazole) Cl2 [Compound 2d],500,1000,1000,>1000,cleavage the DNA Form I into Form II and Form III,"viability of HFF-1 cells ([14]; HFF-1, 24 h, over tested range 3.9–500 μM): ≥ 80%; anticancer activity in words [10]: inactive; anticancer activity in words [11]: inactive; activity stronger than cisplatin (fold, from IC50 values) ([12]; WM-115): above 2 fold"
–,–,–,–,–,–,–,–,–,[(η^6-p-cymene)Ru(1-[amino(thioxo)methyl]-5-hydroxy-3-phenyl-1H-pyrazole)Cl2 [Compound 2c],62.5,<31.2,>1000,>1000,no influence,activity (MIC) stronger than ligand 1c ([5]; S. epidermidis ATCC 12228): more than 2 fold; activity (MIC) stronger than ligand 1c ([6]; E. faecalis ATCC 29212): > 16 fold
–,–,–,–,–,–,–,–,–,"Cc1ccc(C(C)C)cc1.Cc1ccc(C(C)C)cc1.[Cl][Ru][Cl].[Cl][Ru][Cl] [Dimer, dichloro(p-cymene)ruthenium(II)dimer, reference compound]",>1000,>1000,>1000,>1000,no effect,anticancer activity in words [10]: inactive; anticancer activity in words [11]: inactive; anticancer activity in words ([12]; WM-115): inactive
1000,> 1000,> 1000,> 1000,1000,1000,506 ± 47.1,469 ± 44.4,481 ± 39.4,"CCc1cc(CC)n(C(N)=S)n1 [Compound 1b, 1-[amino(thioxo)methyl]-3,5-diethyl-1H-pyrazole]",>1000,>1000,1000,1000,did not affect the DNA,–
1000,62.5,500,> 1000,> 1000,> 1000,618 ± 32,152 ± 26.7,752 ± 118,"NC(=S)n1nc(-c2ccccc2)cc1O [Compound 1c, 1-[amino(thioxo)methyl]-5-hydroxy-3-phenyl-1H-pyrazole]",>1000,>1000,>1000,>1000,–,–
1000,250,250,> 1000,> 1000,> 1000,779 ± 125,615 ± 60.9,90.9 ± 10.2,"Cc1cc(O)n(C(N)=S)n1 [Compound 1d, 1-[amino(thioxo)methyl]-5-hydroxy-3-methyl-1H-pyrazole]",>1000,>1000,>1000,>1000,did not affect the DNA,–
